In ChEMBL document CHEMBL4033799, “Stable and Long-Lasting, Novel Bicyclic Peptide Plasma Kallikrein Inhibitors for the Treatment of Diabetic Macular Edema” (J Med Chem, 2018) one finds Ki data, which are given here for three compounds.

The nature of assay [1]: Inhibition of cynomolgus monkey plasma kallikrein using fluorogenic H-Pro-Phe-Arg-AMC peptide as substrate preincubated for 15 mins followed by substrate addition measured by fluorescence-based assay. The settings on record: read-out: Ki(app).
For assay [2], the target named is T1, Coagulation factor XII (Homo sapiens, UniProt P00748).
T1 sequence (P00748 whole entry): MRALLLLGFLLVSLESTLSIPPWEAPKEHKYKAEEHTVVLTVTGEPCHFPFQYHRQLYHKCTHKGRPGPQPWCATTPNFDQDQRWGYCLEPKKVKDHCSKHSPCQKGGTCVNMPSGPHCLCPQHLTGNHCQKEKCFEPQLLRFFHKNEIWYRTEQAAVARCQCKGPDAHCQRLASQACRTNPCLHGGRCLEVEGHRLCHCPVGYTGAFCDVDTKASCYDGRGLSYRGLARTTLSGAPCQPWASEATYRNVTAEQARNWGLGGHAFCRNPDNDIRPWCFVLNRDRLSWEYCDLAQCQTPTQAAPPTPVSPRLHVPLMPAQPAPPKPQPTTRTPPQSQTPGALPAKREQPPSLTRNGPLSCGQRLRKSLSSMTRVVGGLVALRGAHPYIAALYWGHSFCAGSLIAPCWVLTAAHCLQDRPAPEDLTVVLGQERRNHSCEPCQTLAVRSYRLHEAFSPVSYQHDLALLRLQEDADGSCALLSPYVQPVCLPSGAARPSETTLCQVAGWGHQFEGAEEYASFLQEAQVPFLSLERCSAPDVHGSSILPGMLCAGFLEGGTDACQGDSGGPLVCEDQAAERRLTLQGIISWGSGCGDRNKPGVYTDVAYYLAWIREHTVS
Put plainly: Inhibition of human factor 12a using fluorogenic peptide as substrate by fluorescence based assay. Put shortly:
(§1)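 Human serine proteases were assayed with substrates and conditions set by each supplier's recommendations. Peptides were first screened at 50 μM. Where inhibition was detected, Ki was determined from activity across peptide concentrations using a tight-binding rate equation.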

Assay [3] can be described thus: Inhibition of rabbit plasma kallikrein using fluorogenic H-Pro-Phe-Arg-AMC peptide as substrate preincubated for 15 mins followed by substrate addition measured by fluorescence-based assay. The arrangement: species or system Oryctolagus cuniculus. The following applies: read-out: Ki(app). Put shortly:
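Assays ran at 25 °C in 50 mM Tris-HCl, 250 mM NaCl, 1.5 μM BSA, pH 7.5. PKal (nominal 1–2 nM) was preincubated 15 min with serially diluted peptide. […] Human PKal was purified from plasma; rat PKal was made in-house or bought; other species were purified in-house from kaolin-activated plasma.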

Assay [4] deals with T2, Coagulation factor VII (Homo sapiens, UniProt P08709).
T2 sequence (P08709 whole entry): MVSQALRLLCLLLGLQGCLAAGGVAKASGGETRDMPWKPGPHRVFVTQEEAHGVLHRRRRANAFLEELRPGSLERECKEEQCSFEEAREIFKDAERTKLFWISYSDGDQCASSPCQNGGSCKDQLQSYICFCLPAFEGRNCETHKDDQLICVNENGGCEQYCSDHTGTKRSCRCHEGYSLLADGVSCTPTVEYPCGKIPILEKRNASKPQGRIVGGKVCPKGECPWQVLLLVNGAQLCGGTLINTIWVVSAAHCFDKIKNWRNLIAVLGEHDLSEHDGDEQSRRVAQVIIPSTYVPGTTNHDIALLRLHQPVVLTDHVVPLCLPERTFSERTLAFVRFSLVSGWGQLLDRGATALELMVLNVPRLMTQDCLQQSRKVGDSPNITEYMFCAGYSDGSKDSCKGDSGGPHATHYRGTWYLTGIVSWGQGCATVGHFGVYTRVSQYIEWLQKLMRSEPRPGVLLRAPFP
In words: Inhibition of human factor 7a using fluorogenic peptide as substrate by fluorescence based assay. Put shortly:
as §1

Assay [5] concerns the target T3, Kallikrein-12 (Homo sapiens, UniProt Q9UKR0).
T3 sequence (Q9UKR0 whole entry): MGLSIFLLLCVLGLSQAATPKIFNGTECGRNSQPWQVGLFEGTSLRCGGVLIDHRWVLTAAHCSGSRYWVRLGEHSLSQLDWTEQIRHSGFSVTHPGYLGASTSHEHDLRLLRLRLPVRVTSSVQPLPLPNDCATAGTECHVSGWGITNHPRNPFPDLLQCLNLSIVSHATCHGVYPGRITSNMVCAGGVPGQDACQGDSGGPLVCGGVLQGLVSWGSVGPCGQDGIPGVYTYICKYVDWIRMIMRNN
In words: Inhibition of recombinant human C-terminal 10His-tagged KLK12 (18 to 248 residues) expressed in mouse NS0 cells using fluorogenic Boc-VPR-AMC peptide as substrate by fluorescence based assay. The method, boiled down:
as §1

For assay [6], the target named is Plasminogen (Homo sapiens, UniProt P00747). In words: Inhibition of recombinant human plasmin using fluorogenic D-AFK-ANSNH-iC4H9.2HBr peptide as substrate by fluorescence based assay. Put shortly:
(§2)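 Panel of human serine proteases. Substrates and assay conditions followed each supplier's recommendations. Peptides were first screened at 50 μM. Where inhibition was detectable, hydrolytic activity was measured across a range of peptide concentrations. Ki was obtained by fitting to the tight-binding inhibitor rate equation.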

The target of assay [7] is T4, Kallikrein-13 (Homo sapiens, UniProt Q9UKR3).
T4 sequence (Q9UKR3 whole entry): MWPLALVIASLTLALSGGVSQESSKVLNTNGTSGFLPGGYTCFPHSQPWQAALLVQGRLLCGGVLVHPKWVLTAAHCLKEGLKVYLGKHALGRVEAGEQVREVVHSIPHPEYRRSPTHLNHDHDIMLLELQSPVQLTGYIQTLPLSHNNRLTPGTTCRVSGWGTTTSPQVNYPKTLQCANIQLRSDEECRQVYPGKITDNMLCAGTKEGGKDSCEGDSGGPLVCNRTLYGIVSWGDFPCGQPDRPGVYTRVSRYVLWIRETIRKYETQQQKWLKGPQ
In words: Inhibition of recombinant human C-terminal polyHis-tagged KLK13 (1 to 262 residues) expressed in HEK293 cells using fluorogenic Boc-VPR-AMC peptide as substrate by fluorescence based assay. Put shortly: as §2

Assay [8] deals with Coagulation factor XI (Homo sapiens, UniProt P03951). In words: Inhibition of human factor 11a using fluorogenic peptide as substrate by fluorescence based assay. Put shortly:
as §1

Assay [9] deals with Granzyme B (Homo sapiens, UniProt P10144). In words: Inhibition of recombinant human Granzyme B (21 to 247 residues) using […] Ac-IEPD-pNA peptide as substrate […]. Put shortly: as §2

Where only a bound is given, the exact number is not on record here.

Sequence of Coagulation factor XI (P03951 19-387 limits assumed): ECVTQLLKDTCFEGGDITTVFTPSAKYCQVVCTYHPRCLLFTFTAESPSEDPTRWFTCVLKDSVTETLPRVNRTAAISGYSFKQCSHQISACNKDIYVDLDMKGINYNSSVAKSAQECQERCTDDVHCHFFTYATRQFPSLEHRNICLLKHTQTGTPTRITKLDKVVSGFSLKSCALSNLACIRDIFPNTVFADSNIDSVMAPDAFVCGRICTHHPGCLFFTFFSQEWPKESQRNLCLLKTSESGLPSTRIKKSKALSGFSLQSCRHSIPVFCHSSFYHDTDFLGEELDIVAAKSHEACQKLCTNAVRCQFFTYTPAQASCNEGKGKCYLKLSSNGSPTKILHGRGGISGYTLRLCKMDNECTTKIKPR
Sequence of Coagulation factor XI (P03951 388-625 limits assumed): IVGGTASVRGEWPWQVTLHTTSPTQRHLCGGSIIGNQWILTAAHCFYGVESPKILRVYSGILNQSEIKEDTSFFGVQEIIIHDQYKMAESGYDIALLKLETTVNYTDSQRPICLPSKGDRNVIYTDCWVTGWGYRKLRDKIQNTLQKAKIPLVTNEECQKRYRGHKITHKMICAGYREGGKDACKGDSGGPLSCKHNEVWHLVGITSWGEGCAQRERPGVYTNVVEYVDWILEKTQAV
Sequence of Plasminogen (P00747 97-580 limits assumed): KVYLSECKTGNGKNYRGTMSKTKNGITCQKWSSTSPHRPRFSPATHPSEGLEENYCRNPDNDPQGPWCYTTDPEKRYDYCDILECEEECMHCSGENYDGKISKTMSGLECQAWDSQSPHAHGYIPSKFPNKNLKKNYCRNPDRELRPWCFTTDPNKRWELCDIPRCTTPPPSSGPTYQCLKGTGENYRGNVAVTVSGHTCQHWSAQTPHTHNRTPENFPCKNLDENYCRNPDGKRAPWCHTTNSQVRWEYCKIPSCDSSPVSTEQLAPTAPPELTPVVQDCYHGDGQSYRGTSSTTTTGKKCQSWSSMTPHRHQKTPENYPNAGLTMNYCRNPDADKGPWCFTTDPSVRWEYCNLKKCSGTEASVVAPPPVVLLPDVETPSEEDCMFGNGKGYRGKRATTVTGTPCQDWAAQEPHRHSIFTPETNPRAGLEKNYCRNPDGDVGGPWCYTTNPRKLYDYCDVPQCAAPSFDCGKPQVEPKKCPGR
Sequence of Plasminogen (P00747 581-810 limits assumed): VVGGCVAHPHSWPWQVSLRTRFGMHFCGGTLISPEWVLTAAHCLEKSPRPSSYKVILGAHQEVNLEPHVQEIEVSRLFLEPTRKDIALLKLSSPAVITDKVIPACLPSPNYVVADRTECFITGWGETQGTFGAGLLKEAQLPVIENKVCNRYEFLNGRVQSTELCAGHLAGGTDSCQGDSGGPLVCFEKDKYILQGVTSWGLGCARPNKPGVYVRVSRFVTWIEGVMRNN
Sequence of Granzyme B (P10144 whole entry, the tested form may be a part): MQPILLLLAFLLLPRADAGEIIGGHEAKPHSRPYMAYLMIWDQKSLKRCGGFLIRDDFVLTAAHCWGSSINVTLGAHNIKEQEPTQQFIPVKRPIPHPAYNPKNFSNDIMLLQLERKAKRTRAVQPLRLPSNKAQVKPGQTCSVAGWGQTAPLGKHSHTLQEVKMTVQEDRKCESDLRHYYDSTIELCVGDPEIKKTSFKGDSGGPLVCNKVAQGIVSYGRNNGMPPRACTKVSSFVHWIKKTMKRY

For the compound `CC(=O)N[C@H]1CSCc2cc3cc(c2)CSC[C@H](NC(=O)[C@H](CCCCNC(=N)N)NC(=O)[C@H](Cc2ccc(O)cc2)NC(=O)[C@@H]2CCN2C(=O)[C@H](Cc2ccccc2)NC(=O)[C@H](CO)NC1=O)C(=O)N[C@@H](C)CN[C@@H](Cc1cnc[nH]1)C(=O)N[C@@H](CCC(N)=O)C(=O)N[C@@H](CC(=O)O)C(=O)N[C@@H](CC(C)C)C(=O)N[C@H](C(=O)O)CSC3`, the Ki was 0.0027 µM in [1]; greater than 50 µM in [2]; 3.4 µM in assay [3]; greater than 50 µM in assay [4]; greater than 50 µM in [5]; greater than 50 µM in assay [6]. Moreover, the Ki in [7] (hek293), in assay [8] and in [9] was greater than 50 µM throughout.
Take `CC[C@H](C)[C@@H]1NC(=O)[C@H](CC(=O)O)NC(=O)[C@@H]2CCCN2C(=O)[C@H](Cc2ccc(O)cc2)NC(=O)[C@H](Cc2ccc(O)cc2)NC(=O)[C@H](C(C)C)NC(=O)[C@@H]2CSCc3cc(cc(c3)CSC[C@@H](C(=O)N[C@@H](C)C(=O)N(C)CC(=O)N(C)CC(=O)N(C)CC(=O)N[C@H](CCCNC(=N)N)C(=O)N[C@H](CCCNC(=N)N)C(=O)O)NC1=O)CSC[C@H](NC(C)=O)C(=O)N[C@@H](CO)C(=O)N[C@@H](Cc1ccccc1)C(=O)N1CCC1C(=O)N[C@@H](Cc1ccc(O)cc1)C(=O)N[C@@H](CCCCNC(=N)N)C(=O)N2` (some centres not stated): the Ki in assay [1] is 0.00086 µM; in [2], greater than 50 µM; in assay [3], 2.65 µM; in assay [4] it was greater than 50 µM; in [5], greater than 50 µM; in assay [6], greater than 50 µM. Further, the results for the Ki in assay [7], in assay [8] and in assay [9] were 0.82 µM, 0.5 µM and greater than 50 µM, respectively.
Take `CC(=O)N[C@H]1CSCc2cc3cc(c2)CSC[C@H](C(=O)N[C@@H](C)C(=O)N(C)CC(=O)N(C)CC(=O)N(C)CC(=O)N[C@H](CCCNC(=N)N)C(=O)N[C@H](CCCNC(=N)N)C(=O)O)NC(=O)[C@H](CC(C)C)NC(=O)[C@@H]2CCCN2C(=O)[C@H](C)NC(=O)[C@H](CC(=O)O)NC(=O)[C@H](Cc2c[nH]c4ccccc24)NC(=O)[C@@H]2CCCN2C(=O)[C@H](CSC3)NC(=O)[C@H](Cc2c[nH]c3ccccc23)NC(=O)[C@@H]2CCCN2C(=O)[C@H](CC(N)=O)NC(=O)[C@H](Cc2c[nH]c3ccccc23)NC(=O)[C@H]([C@@H](C)O)NC(=O)[C@H](CC(N)=O)NC1=O`: the Ki in assay [1] was 0.0031 µM; in assay [2] it was greater than 50 µM; in [3], 1.45 µM; in assay [4], greater than 50 µM; in [5], greater than 50 µM; in assay [6] it was greater than 50 µM. For the same compound, the Ki in [7] (hek293), in assay [8] and in assay [9] was greater than 50 µM throughout.
